Test results as given in ChEMBL document CHEMBL1157072 (Bioorg Med Chem, 2010).
Converted amounts (≈) assume the structure as drawn. Numbered stars: 1 amine (or outer) side, 2 acyl side, 3 side chain; on linkers, the order of the positions; unused ones are H or OH. Bridge positions count the residues as written; N and C are the ends. Square brackets hold non-standard residues; d marks the D form. Peptide text beside a SMILES is read from it. I, II: the chains in the order shown. Actinocin(1to9) = Cc1c2oc3c(C)ccc(C(=O)[*:2])c3nc-2c(C(=O)[*:1])c(N)c1=O; NMeV = CN[C@H](C(=O)O)C(C)C; Sar = CNCC(=O)O

Experiments:
[1] = test system: Staphylococcus aureus; experiment: Antibacterial activity against Staphylococcus aureus NCTC 8325 after 16 to 20 hrs by broth microdilution method; format: functional
How it was run: (§1)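 Broth microdilution in cation-adjusted Mueller Hinton broth. Compounds were serially diluted twofold in DMSO at 50-fold final strength (2% DMSO final). The inoculum was 1 × 10^4 cells per well. Plates were incubated at 37 °C for 16–20 h, and growth was read as absorbance at 600 nm.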

[2] = test system: Staphylococcus aureus; experiment: microbe, parasite or virus in culture; conditions: isolate d20A1
[3] = Selectivity ratio of MIC for MBX-1090-resistant Staphylococcus aureus isolate d20A1 to MIC for Staphylococcus aureus NCTC 8325; format: functional
How it was run: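 Ratio of resistant-mutant MIC to NCTC 8325 MIC. Both MICs came from broth microdilution in cation-adjusted MHB with 2% DMSO final and 1 × 10^4 cells per well, incubated at 37 °C for 16–20 h and read at 600 nm.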

[4] = test system: Staphylococcus aureus; experiment: Antibacterial activity against Staphylococcus aureus NCTC 8325 harboring genetic deletion of mepRA gene and carrying expression vector pG154 with mepA gene after 16 to 20 hrs by broth microdilution method; format: functional; how it was run: as §1
[5] = test system: Staphylococcus aureus; experiment: Antibacterial activity against Staphylococcus aureus NCTC 8325 harboring genetic deletion of mepRA gene and carrying expression vector pG154 with mepA gene after 16 to 20 hrs by broth microdilution method in presence of anhydrous tetracycline; format: functional
How it was run: (§2)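 Broth microdilution in cation-adjusted MHB containing anhydrous tetracycline at 100 ng/ml final to induce the pG154 expression vector. Twofold DMSO compound dilutions were used (2% DMSO final) with 1 × 10^4 cells per well. Incubation was 37 °C for 16–20 h, and absorbance was read at 600 nm.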

[6] = test system: Staphylococcus aureus; experiment: Antibacterial activity against Staphylococcus aureus NCTC 8325 carrying expression vector pG154 after 16 to 20 hrs by broth microdilution method in presence of anhydrous tetracycline; format: functional; how it was run: as §2
[7] = test system: Staphylococcus aureus; experiment: Antibacterial activity against Staphylococcus aureus NCTC 8325 harboring genetic deletion of mepRA gene and carrying expression vector pG154 after 16 to 20 hrs by broth microdilution method in presence of anhydrous tetracycline; format: functional; how it was run: as §2
[8] = test system: Staphylococcus aureus; experiment: Antibacterial activity against Staphylococcus aureus NCTC 8325 harboring genetic deletion of mepRA gene after 16 to 20 hrs by broth microdilution method; format: functional; how it was run: as §1
[9] = test system: Staphylococcus aureus; experiment: Antibacterial activity against Staphylococcus aureus NCTC 8325 harboring genetic deletion of mepR gene after 16 to 20 hrs by broth microdilution method; format: functional; how it was run: as §1
[10] = test system: Staphylococcus aureus; experiment: Antibacterial activity against Staphylococcus aureus NCTC 8325 carrying expression vector pG154 with mepA gene after 16 to 20 hrs by broth microdilution method in presence of anhydrous tetracycline; format: functional; how it was run: as §2
[11] = test system: Staphylococcus aureus; experiment: Antibacterial activity against Staphylococcus aureus NCTC 8325 carrying expression vector pG154 with mepA gene after 16 to 20 hrs by broth microdilution method; format: functional; how it was run: as §1
[12] = test system: Staphylococcus aureus; experiment: Antibacterial activity against Staphylococcus aureus NCTC 8325 harboring genetic deletion of mepRA gene and carrying expression vector pG154 after 16 to 20 hrs by broth microdilution method; format: functional; how it was run: as §1
[13] = test system: Staphylococcus aureus; experiment: Antibacterial activity against Staphylococcus aureus NCTC 8325 carrying expression vector pG154 after 16 to 20 hrs by broth microdilution method; format: functional; how it was run: as §1
[14] = test system: Staphylococcus aureus; experiment: Antibacterial activity against Staphylococcus aureus NCTC 8325 after 16 to 20 hrs by broth microdilution method in presence of efflux pump inhibitor reserpine; format: functional
How it was run: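 Broth microdilution in cation-adjusted MHB with reserpine at 20 µg/ml final in the medium as efflux inhibitor. Twofold DMSO dilutions were made (2% DMSO final) with 1 × 10^4 cells per well. Incubation was 37 °C for 16–20 h, with growth read at 600 nm.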

[15] = Dissociation constant, pKa of the compound; format: physicochemical
[16] = test system: Staphylococcus aureus; experiment: Upregulation of mepB gene expression in MBX-1090-resistant Staphylococcus aureus isolate d20A1 at 0.4 ug/ml by RT-PCR analysis relative to wild type; format: functional
[17] = test system: Staphylococcus aureus; experiment: Upregulation of conventional hypothetical protein mRNA expression in MBX-1090-resistant Staphylococcus aureus isolate d20A1 at 0.4 ug/ml by RT-PCR analysis relative to wild type; format: functional
[18] = test system: Staphylococcus aureus; experiment: Modulation of ribH gene expression in MBX-1090-resistant Staphylococcus aureus isolate d20A1 at 0.4 ug/ml by RT-PCR analysis relative to wild type; format: functional
[19] = test system: Staphylococcus aureus; experiment: Downregulation of protein A gene expression in MBX-1090-resistant Staphylococcus aureus isolate d20A1 at 0.4 ug/ml by RT-PCR analysis relative to wild type; format: functional
[20] = test system: Staphylococcus aureus; experiment: Upregulation of mepA gene expression in MBX-1090-resistant Staphylococcus aureus isolate d20A1 at 0.4 ug/ml by RT-PCR analysis relative to wild type; format: functional
[21] = test system: Staphylococcus aureus; experiment: Modulation of ribE gene expression in MBX-1090-resistant Staphylococcus aureus isolate d20A1 at 0.4 ug/ml by RT-PCR analysis relative to wild type; format: functional
[22] = test system: Staphylococcus aureus; experiment: Modulation of ribA gene expression in MBX-1090-resistant Staphylococcus aureus isolate d20A1 at 0.4 ug/ml by RT-PCR analysis relative to wild type; format: functional
[23] = test system: Staphylococcus aureus; experiment: Modulation of ribD gene expression in MBX-1090-resistant Staphylococcus aureus isolate d20A1 at 0.4 ug/ml by RT-PCR analysis relative to wild type; format: functional

Compound | MIC [1] [mg/L] | MIC [2] [mg/L] | also measured
CCN1CCN(c2cc3c(cc2F)c(=O)c(C(=O)O)cn3C2CC2)CC1 [ENROFLOXACIN] | 0.125 (≈ 0.348 µM) | 0.125 (≈ 0.348 µM) | –
O=C(N[C@H](CO)[C@H](O)c1ccc([N+](=O)[O-])cc1)C(Cl)Cl [CHLORAMPHENICOL] | 8 (≈ 24.8 µM) | 8 (≈ 24.8 µM) | –
NC[C@H]1O[C@H](O[C@H]2[C@H](O)[C@@H](O[C@H]3O[C@H](CO)[C@@H](O)[C@H](N)[C@H]3O)[C@H](N)C[C@@H]2N)[C@H](O)[C@@H](O)[C@@H]1O [KANAMYCIN] | 2 (≈ 4.13 µM) | 8 (≈ 16.5 µM) | Selectivity ratio [3]: 4
CO[C@@H]1[C@@H](OC(N)=O)[C@@H](O)[C@H](Oc2ccc3c(O)c(NC(=O)c4ccc(O)c(CC=C(C)C)c4)c(=O)oc3c2C)OC1(C)C [NOVOBIOCIN] | 0.125 (≈ 0.204 µM) | 0.125 (≈ 0.204 µM) | –
CC(=O)O[C@H]1C[C@@]2(C)[C@@H](C[C@@H](O)[C@H]3[C@@]4(C)CC[C@@H](O)[C@@H](C)[C@@H]4CC[C@@]32C)/C1=C(\CCC=C(C)C)C(=O)O [FUSIDIC ACID] | 0.0625 (≈ 0.121 µM) | 0.0625 (≈ 0.121 µM) | –
CC1(C)S[C@@H]2[C@H](NC(=O)C(C(=O)O)c3ccccc3)C(=O)N2[C@H]1C(=O)O (stereo partly specified) [CARBENICILLIN] | 0.0625 (≈ 0.165 µM) | 0.0625 (≈ 0.165 µM) | –
CO[C@H]1/C=C/O[C@@]2(C)Oc3c(C)c(O)c4c(O)c(c(/C=N/N5CCN(C)CC5)c(O)c4c3C2=O)NC(=O)/C(C)=C\C=C\[C@H](C)[C@H](O)[C@@H](C)[C@@H](O)[C@@H](C)[C@H](OC(C)=O)[C@@H]1C [RIFAMPIN] | 0.0122 (≈ 0.0148 µM) | 0.0122 (≈ 0.0148 µM) | –
GENTAMICIN | 0.25 | – | –
CCn1cc(C(=O)O)c(=O)c2ccc(C)nc21 [NALIDIXIC ACID] | 100 (≈ 431 µM) | 50 (≈ 215 µM) | –
Cc1onc(-c2ccccc2)c1C(=O)N[C@@H]1C(=O)N2[C@@H]1SC(C)(C)[C@@H]2C(=O)O [OXACILLIN] | 0.125 (≈ 0.311 µM) | 0.125 (≈ 0.311 µM) | –
c1cc2cc(-c3ccc4cc(-c5ccc6oc(C7=NCCN7)cc6c5)[nH]c4c3)[nH]c2cc1C1=NCCN1 | 0.5 (≈ 1.03 µM) | 1 (≈ 2.06 µM) | MIC [4]: 0.5 mg/L (≈ 1.03 µM); MIC [5]: 0.5 mg/L; MIC [6]: 1 mg/L; MIC [7]: 0.5 mg/L; MIC [8]: 1 mg/L (≈ 2.06 µM); MIC [9]: 0.5 mg/L (≈ 1.03 µM); MIC [10]: 0.25 mg/L; MIC [11]: 1 mg/L (≈ 2.06 µM); MIC [12]: 1 mg/L (≈ 2.06 µM); MIC [13]: 1 mg/L (≈ 2.06 µM); MIC [14]: 0.25 mg/L
CN[C@@H]1[C@H](O)[C@H](NC)[C@H]2O[C@@]3(O)C(=O)C[C@@H](C)O[C@H]3O[C@@H]2[C@H]1O [SPECTINOMYCIN] | 128 (≈ 385 µM) | 128 (≈ 385 µM) | –
O=C(O)c1cn(C2CC2)c2cc(N3CCNCC3)c(F)cc2c1=O [CIPROFLOXACIN] | 0.195 (≈ 0.589 µM) | 0.391 (≈ 1.18 µM) | Selectivity ratio [3]: 2
N=C(N)c1ccc(-c2cc3ccc(C(=N)N)cc3[nH]2)cc1 [DAPI] | – | – | pKa [15]: 11.6
CN[C@@H]1[C@H](O[C@H]2[C@H](O[C@H]3[C@H](O)[C@@H](O)[C@H](N=C(N)N)[C@@H](O)[C@@H]3N=C(N)N)O[C@@H](C)[C@]2(O)C=O)O[C@@H](CO)[C@H](O)[C@H]1O [STREPTOMYCIN] | 32 (≈ 55 µM) | 128 (≈ 220 µM) | Selectivity ratio [3]: 4
COc1cc(Cc2cnc(N)nc2N)cc(OC)c1OC [TRIMETHOPRIM] | 3.12 (≈ 10.8 µM) | 3.12 (≈ 10.8 µM) | –
CC1(C)S[C@@H]2[C@H](NC(=O)[C@H](N)c3ccccc3)C(=O)N2[C@H]1C(=O)O [AMPICILLIN] | 0.0625 (≈ 0.179 µM) | 0.0625 (≈ 0.179 µM) | –
C/C(=C\C(=O)OCCCCCCCCC(=O)O)C[C@@H]1OC[C@H](C[C@@H]2O[C@H]2[C@@H](C)[C@H](C)O)[C@@H](O)[C@H]1O [MUPIROCIN] | 0.0312 (≈ 0.0624 µM) | 0.0312 (≈ 0.0624 µM) | –
CC[C@H]1OC(=O)[C@H](C)[C@@H](O[C@H]2C[C@@](C)(OC)[C@@H](O)[C@H](C)O2)[C@H](C)[C@@H](O[C@@H]2O[C@H](C)C[C@H](N(C)C)[C@H]2O)[C@](C)(O)C[C@@H](C)C(=O)[C@H](C)[C@@H](O)[C@]1(C)O [ERYTHROMYCIN] | 1 (≈ 1.36 µM) | 0.5 (≈ 0.681 µM) | –
c1cc2cc(-c3ccc(-c4cc5ccc(C6=NCCN6)cc5[nH]4)cc3)[nH]c2cc1C1=NCCN1 | 0.25 (≈ 0.562 µM) | 0.5 (≈ 1.12 µM) | fold change (FC) [16]: 4.2; MIC [4]: 0.25 mg/L (≈ 0.562 µM); MIC [5]: 8 mg/L; MIC [6]: 1 mg/L; fold change (FC) [17]: 6.8; MIC [7]: 0.5 mg/L; pKa [15]: 9.6; MIC [8]: 0.5 mg/L (≈ 1.12 µM); fold change (FC) [18]: 2.1; MIC [9]: 0.25 mg/L (≈ 0.562 µM); fold change (FC) [19]: 3.1; MIC [10]: 0.25 mg/L; fold change (FC) [20]: 8.7; fold change (FC) [21]: 1.2; fold change (FC) [22]: 1.2; MIC [11]: 0.5 mg/L (≈ 1.12 µM); MIC [12]: 0.5 mg/L (≈ 1.12 µM); MIC [13]: 0.5 mg/L (≈ 1.12 µM); fold change (FC) [23]: 1.3; MIC [14]: 0.125 mg/L
Cc1c2oc3c(C)ccc(C(=O)N[C@@H]4C(=O)N[C@H](C(C)C)C(=O)N5CCC[C@H]5C(=O)N(C)CC(=O)N(C)[C@@H](C(C)C)C(=O)O[C@@H]4C)c3nc-2c(C(=O)N[C@@H]2C(=O)N[C@H](C(C)C)C(=O)N3CCC[C@H]3C(=O)N(C)CC(=O)N(C)[C@@H](C(C)C)C(=O)O[C@@H]2C)c(N)c1=O [DACTINOMYCIN] (I: T[dV]P[Sar][NMeV] / II: T[dV]P[Sar][NMeV]; ester I:1-I:C, II:1-II:C; linker I:N-II:N via Actinocin(1to9)) | 0.625 (≈ 0.498 µM) | 0.625 (≈ 0.498 µM) | –
CN(C)[C@@H]1C(O)=C(C(N)=O)C(=O)[C@@]2(O)C(O)=C3C(=O)c4c(O)cccc4[C@@](C)(O)[C@H]3C[C@@H]12 [TETRACYCLINE] | 0.5 (≈ 1.13 µM) | 0.5 (≈ 1.13 µM) | –
